Experimental data taken from ChEMBL document CHEMBL2346519, “Substituted indolin-2-ones as p90 ribosomal S6 protein kinase 2 (RSK2) inhibitors: Molecular docking simulation and structure-activity relationship analysis” (Bioorg Med Chem, 2013).

What was measured:
[1] = molecular target: Mitogen-activated protein kinase 9 (Homo sapiens) (UniProt P45984); experiment: Inhibition of JNK2 (unknown origin) at 3 uM after 10 mins by mobility shift assay relative to control
[2] = molecular target: T1, RAC-alpha serine/threonine-protein kinase (Homo sapiens, UniProt P31749); experiment: Inhibition of AKT1 (unknown origin) at 3 uM after 10 mins by mobility shift assay relative to control
T1 sequence (P31749 whole entry): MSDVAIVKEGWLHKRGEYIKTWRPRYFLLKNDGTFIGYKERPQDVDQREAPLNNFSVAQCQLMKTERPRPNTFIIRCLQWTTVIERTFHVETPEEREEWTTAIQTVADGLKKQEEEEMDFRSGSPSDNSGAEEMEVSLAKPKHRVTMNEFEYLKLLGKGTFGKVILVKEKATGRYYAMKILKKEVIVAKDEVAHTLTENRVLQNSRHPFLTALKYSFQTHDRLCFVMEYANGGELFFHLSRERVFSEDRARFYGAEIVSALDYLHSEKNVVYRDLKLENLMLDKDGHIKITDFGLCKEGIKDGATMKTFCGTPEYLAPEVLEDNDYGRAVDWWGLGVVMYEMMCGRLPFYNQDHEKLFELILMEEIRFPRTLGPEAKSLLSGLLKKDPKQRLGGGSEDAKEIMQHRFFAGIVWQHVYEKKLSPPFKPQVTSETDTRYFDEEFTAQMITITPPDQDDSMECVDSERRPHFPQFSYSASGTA

[3] = molecular target: Hepatocyte growth factor receptor (Homo sapiens) (UniProt P08581); experiment: Inhibition of c-MET (unknown origin) at 3 uM after 10 mins by mobility shift assay relative to control
[4] = molecular target: Tyrosine-protein kinase ABL1 (Homo sapiens) (UniProt P00519); experiment: Inhibition of ABL (unknown origin) at 3 uM after 10 mins by mobility shift assay relative to control
[5] = molecular target: Aurora kinase B (Homo sapiens) (UniProt Q96GD4); experiment: Inhibition of Aurora B (unknown origin) at 3 uM after 10 mins by mobility shift assay relative to control
[6] = molecular target: Proto-oncogene tyrosine-protein kinase Src (Homo sapiens) (UniProt P12931); experiment: Inhibition of SRC (unknown origin) at 3 uM after 10 mins by mobility shift assay relative to control
Sequence of Proto-oncogene tyrosine-protein kinase Src (Homo sapiens) (P12931 2-536 limits assumed): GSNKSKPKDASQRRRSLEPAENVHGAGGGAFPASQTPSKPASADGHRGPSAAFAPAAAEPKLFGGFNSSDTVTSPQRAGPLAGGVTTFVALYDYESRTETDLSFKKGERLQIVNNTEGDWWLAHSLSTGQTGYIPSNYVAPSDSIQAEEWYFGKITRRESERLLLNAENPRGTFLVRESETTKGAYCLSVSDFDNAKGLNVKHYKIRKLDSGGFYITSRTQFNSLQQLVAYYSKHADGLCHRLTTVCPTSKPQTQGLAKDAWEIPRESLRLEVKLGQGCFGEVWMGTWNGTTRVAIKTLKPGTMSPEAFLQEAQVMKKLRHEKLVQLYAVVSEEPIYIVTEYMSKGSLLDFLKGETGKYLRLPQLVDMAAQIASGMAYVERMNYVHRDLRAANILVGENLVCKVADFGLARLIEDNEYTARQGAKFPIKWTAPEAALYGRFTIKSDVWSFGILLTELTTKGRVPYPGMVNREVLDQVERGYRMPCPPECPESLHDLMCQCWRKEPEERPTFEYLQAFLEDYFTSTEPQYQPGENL

[7] = molecular target: Vascular endothelial growth factor receptor 2 (Homo sapiens) (UniProt P35968); experiment: Inhibition of KDR (unknown origin) at 3 uM after 10 mins by mobility shift assay relative to control
[8] = molecular target: Platelet-derived growth factor receptor alpha (Homo sapiens) (UniProt P16234); experiment: Inhibition of PDGFRalpha (unknown origin) at 3 uM after 10 mins by mobility shift assay relative to control
[9] = molecular target: Serine/threonine-protein kinase pim-1 (Homo sapiens) (UniProt P11309); experiment: Inhibition of PIM1 (unknown origin) at 3 uM after 10 mins by mobility shift assay relative to control
[10] = molecular target: Tyrosine-protein kinase Lyn (Homo sapiens) (UniProt P07948); experiment: Inhibition of LYNA (unknown origin) at 3 uM after 10 mins by mobility shift assay relative to control
Sequence of Tyrosine-protein kinase Lyn (Homo sapiens) (P07948 2-512 limits assumed): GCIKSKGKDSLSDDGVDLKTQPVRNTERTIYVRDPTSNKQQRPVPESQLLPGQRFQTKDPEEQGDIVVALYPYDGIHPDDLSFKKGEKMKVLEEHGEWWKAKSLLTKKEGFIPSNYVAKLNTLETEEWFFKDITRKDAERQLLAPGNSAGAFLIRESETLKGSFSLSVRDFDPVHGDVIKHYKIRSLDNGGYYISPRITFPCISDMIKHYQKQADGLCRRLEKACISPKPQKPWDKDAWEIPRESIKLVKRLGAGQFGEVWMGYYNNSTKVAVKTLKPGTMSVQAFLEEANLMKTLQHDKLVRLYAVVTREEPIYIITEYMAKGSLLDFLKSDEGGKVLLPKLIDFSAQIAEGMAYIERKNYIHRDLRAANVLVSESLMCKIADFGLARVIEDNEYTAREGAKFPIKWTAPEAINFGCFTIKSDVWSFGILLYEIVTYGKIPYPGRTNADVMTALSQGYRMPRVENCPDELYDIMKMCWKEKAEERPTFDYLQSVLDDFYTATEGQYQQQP

[11] = molecular target: Protein kinase C alpha type (Homo sapiens) (UniProt P17252); experiment: Inhibition of PKC alpha (unknown origin) using PIP2 as substrate at 3 uM after 1 hr by Kinase-Glo assay relative to control
[12] = molecular target: Mitogen-activated protein kinase 3 (Homo sapiens) (UniProt P27361); experiment: Inhibition of ERK1 (unknown origin) at 10 uM after 10 mins by mobility shift assay relative to control
Sequence of Mitogen-activated protein kinase 3 (Homo sapiens) (P27361 whole entry): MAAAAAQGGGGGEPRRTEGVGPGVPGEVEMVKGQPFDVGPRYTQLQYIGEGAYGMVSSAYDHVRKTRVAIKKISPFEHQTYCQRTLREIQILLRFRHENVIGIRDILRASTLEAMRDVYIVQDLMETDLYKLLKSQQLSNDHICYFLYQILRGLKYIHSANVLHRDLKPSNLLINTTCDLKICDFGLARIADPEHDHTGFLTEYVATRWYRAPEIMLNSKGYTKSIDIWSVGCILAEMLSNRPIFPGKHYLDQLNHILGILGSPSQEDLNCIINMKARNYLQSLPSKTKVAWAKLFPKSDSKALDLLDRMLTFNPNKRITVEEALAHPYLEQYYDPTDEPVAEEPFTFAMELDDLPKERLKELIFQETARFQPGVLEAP

[13] = molecular target: Mitogen-activated protein kinase 9 (Homo sapiens) (UniProt P45984); experiment: Inhibition of JNK2 (unknown origin) at 10 uM after 10 mins by mobility shift assay relative to control
[14] = molecular target: T1, RAC-alpha serine/threonine-protein kinase; experiment: Inhibition of AKT1 (unknown origin) at 10 uM after 10 mins by mobility shift assay relative to control
[15] = molecular target: Ribosomal protein S6 kinase alpha-5 (Homo sapiens) (UniProt O75582); experiment: Inhibition of MSK1 (unknown origin) at 10 uM after 10 mins by mobility shift assay relative to control
[16] = molecular target: Aurora kinase B (Homo sapiens) (UniProt Q96GD4); experiment: Inhibition of Aurora B (unknown origin) at 10 uM after 10 mins by mobility shift assay relative to control
[17] = molecular target: Hepatocyte growth factor receptor (Homo sapiens) (UniProt P08581); experiment: Inhibition of c-MET (unknown origin) at 10 uM after 10 mins by mobility shift assay relative to control
[18] = molecular target: Tyrosine-protein kinase ABL1 (Homo sapiens) (UniProt P00519); experiment: Inhibition of ABL (unknown origin) at 10 uM after 10 mins by mobility shift assay relative to control
[19] = molecular target: Platelet-derived growth factor receptor alpha (Homo sapiens) (UniProt P16234); experiment: Inhibition of PDGFRalpha (unknown origin) at 10 uM after 10 mins by mobility shift assay relative to control
[20] = molecular target: Serine/threonine-protein kinase pim-1 (Homo sapiens) (UniProt P11309); experiment: Inhibition of PIM1 (unknown origin) at 10 uM after 10 mins by mobility shift assay relative to control
[21] = molecular target: Mast/stem cell growth factor receptor Kit (Homo sapiens) (UniProt P10721); experiment: Inhibition of cKit (unknown origin) at 10 uM after 10 mins by mobility shift assay relative to control
[22] = molecular target: Tyrosine-protein kinase Lyn (Homo sapiens) (UniProt P07948); experiment: Inhibition of LYN-A (unknown origin) at 10 uM after 10 mins by mobility shift assay relative to control
MCF7 = experiment: Cytotoxicity against human MCF7 cells assessed as growth inhibition after 48 hrs by MTT assay; type: functional, cell-based; details: MCF7, 48 h
Method in brief: (§1)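 MCF-7 cells grown in DMEM plus 10% FBS and PC 3 cells in F-12K, both seeded at 5 × 10^3 per well. Cells were exposed to compounds at various concentrations for 48 h. MTT was then added for 4 h at 37 °C in 5% CO2, formazan was dissolved in DMSO, and absorbance was read at 570 nm. IC50 was taken from inhibition curves of three independent experiments and measured only where inhibition at 100 µM exceeded 50%.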

PC-3 = experiment: Cytotoxicity against human PC3 cells assessed as growth inhibition after 48 hrs by MTT assay; type: functional, cell-based; details: PC-3, 48 h; method in brief: as §1
[23] = molecular target: T2, Ribosomal protein S6 kinase alpha-3 (Homo sapiens, UniProt P51812); experiment: Inhibition of RSK2 (unknown origin) using AKRRRLSSLRA as substrate after 60 mins by fluorescence assay
T2 sequence (P51812 whole entry): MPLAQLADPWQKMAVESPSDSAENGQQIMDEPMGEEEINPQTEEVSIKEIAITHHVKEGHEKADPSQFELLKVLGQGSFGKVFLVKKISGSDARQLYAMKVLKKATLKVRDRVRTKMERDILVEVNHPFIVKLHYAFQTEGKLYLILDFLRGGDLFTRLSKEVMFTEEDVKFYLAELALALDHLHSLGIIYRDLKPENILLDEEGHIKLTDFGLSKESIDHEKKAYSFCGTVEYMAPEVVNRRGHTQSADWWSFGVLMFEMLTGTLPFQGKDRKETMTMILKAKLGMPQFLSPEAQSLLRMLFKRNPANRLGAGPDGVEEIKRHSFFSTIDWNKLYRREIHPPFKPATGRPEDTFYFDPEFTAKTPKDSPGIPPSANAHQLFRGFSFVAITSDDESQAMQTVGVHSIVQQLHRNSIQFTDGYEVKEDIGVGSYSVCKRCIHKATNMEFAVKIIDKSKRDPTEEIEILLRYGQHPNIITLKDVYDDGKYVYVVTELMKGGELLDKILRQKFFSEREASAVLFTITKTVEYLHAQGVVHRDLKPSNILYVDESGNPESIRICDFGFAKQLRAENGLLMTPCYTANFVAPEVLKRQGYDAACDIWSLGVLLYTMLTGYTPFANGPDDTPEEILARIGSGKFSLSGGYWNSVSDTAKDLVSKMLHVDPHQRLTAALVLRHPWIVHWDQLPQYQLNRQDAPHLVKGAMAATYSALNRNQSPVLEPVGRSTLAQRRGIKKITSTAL

[24] = molecular target: T2, Ribosomal protein S6 kinase alpha-3; experiment: Inhibition of RSK2 (unknown origin) using AKRRRLSSLRA as substrate at 10 uM after 60 mins by fluorescence assay relative to control
[25] = molecular target: Protein kinase C alpha type (Homo sapiens) (UniProt P17252); experiment: Inhibition of PKC alpha (unknown origin) using PIP2 as substrate at 10 uM after 1 hr by Kinase-Glo assay relative to control
[26] = molecular target: Ribosomal protein S6 kinase beta-1 (Homo sapiens) (UniProt P23443); experiment: Inhibition of p70S6K (unknown origin) at 10 uM after 10 mins by mobility shift assay relative to control
[27] = molecular target: T3, Mitogen-activated protein kinase 14 (Homo sapiens, UniProt Q16539); experiment: Inhibition of p38alpha (unknown origin) after 10 mins by mobility shift assay
T3 sequence (Q16539 whole entry): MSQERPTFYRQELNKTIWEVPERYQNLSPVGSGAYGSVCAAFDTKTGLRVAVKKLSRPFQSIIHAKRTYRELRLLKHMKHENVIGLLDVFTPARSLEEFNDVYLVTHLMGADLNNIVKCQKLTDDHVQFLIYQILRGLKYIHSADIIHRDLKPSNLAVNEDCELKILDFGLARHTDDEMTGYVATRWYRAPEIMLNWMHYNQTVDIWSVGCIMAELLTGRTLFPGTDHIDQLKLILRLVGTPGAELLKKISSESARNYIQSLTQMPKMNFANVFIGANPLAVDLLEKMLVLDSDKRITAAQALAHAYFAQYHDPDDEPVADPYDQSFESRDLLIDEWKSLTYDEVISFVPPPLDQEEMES

[28] = molecular target: T1, RAC-alpha serine/threonine-protein kinase; experiment: Inhibition of AKT1 (unknown origin) after 10 mins by mobility shift assay
[29] = molecular target: T3, Mitogen-activated protein kinase 14; details: 3 uM
[30] = molecular target: Mitogen-activated protein kinase 3 (Homo sapiens) (UniProt P27361); details: 3 uM
[31] = molecular target: Glycogen synthase kinase-3 beta (Homo sapiens) (UniProt P49841); details: 3 uM
[32] = molecular target: Ribosomal protein S6 kinase alpha-5 (Homo sapiens) (UniProt O75582); details: 3 uM
[33] = molecular target: Fibroblast growth factor receptor 1 (Homo sapiens) (UniProt P11362); details: 3 uM
[34] = molecular target: Fibroblast growth factor receptor 3 (Homo sapiens) (UniProt P22607); details: 3 uM
Sequence of Fibroblast growth factor receptor 3 (Homo sapiens) (P22607 23-806 limits assumed): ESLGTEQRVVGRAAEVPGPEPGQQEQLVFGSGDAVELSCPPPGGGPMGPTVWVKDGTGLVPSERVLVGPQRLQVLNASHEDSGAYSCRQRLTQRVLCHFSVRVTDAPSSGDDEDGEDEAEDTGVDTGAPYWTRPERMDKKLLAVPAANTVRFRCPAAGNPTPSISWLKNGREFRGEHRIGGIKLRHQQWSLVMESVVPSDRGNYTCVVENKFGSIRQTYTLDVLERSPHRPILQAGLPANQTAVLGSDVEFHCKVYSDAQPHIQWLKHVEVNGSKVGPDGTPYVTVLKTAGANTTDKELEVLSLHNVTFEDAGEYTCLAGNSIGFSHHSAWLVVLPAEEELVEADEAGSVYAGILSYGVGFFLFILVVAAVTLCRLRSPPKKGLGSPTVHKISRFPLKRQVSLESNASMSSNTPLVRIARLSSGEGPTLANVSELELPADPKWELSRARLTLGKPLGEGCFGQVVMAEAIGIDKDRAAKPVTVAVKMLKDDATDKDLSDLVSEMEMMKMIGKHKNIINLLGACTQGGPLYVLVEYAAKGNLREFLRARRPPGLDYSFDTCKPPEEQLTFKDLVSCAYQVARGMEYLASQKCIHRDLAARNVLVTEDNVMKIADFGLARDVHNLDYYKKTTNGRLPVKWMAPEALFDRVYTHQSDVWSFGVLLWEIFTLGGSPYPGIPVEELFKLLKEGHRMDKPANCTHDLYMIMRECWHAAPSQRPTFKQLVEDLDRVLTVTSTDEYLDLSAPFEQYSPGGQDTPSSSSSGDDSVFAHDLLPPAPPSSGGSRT

[35] = molecular target: Mast/stem cell growth factor receptor Kit (Homo sapiens) (UniProt P10721); details: 3 uM
[36] = molecular target: Tyrosine-protein kinase Lck (Homo sapiens) (UniProt P06239); details: 3 uM
Sequence of Tyrosine-protein kinase Lck (Homo sapiens) (P06239 2-509 limits assumed): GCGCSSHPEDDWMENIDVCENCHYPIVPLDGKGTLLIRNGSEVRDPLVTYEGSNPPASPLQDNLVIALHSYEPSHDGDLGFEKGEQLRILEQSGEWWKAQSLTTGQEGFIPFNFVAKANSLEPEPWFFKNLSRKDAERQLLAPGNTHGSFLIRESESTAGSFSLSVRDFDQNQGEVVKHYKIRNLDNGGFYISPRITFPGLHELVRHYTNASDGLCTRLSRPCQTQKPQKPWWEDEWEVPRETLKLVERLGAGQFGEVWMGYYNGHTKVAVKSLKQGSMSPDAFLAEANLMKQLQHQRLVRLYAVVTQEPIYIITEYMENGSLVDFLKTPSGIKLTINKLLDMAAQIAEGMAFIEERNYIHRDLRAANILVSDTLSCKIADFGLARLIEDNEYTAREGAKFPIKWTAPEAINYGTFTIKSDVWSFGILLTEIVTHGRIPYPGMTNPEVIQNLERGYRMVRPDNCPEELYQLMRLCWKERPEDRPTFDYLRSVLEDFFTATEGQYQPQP

[37] = molecular target: Ribosomal protein S6 kinase beta-1 (Homo sapiens) (UniProt P23443); details: 3 uM
[38] = molecular target: T2, Ribosomal protein S6 kinase alpha-3; details: 3 uM
[39] = molecular target: T3, Mitogen-activated protein kinase 14; details: 10 uM
[40] = molecular target: Glycogen synthase kinase-3 beta (Homo sapiens) (UniProt P49841); details: 10 uM
[41] = molecular target: Proto-oncogene tyrosine-protein kinase Src (Homo sapiens) (UniProt P12931); details: 10 uM
[42] = molecular target: Vascular endothelial growth factor receptor 2 (Homo sapiens) (UniProt P35968); details: 10 uM
[43] = molecular target: Fibroblast growth factor receptor 1 (Homo sapiens) (UniProt P11362); details: 10 uM
[44] = molecular target: Fibroblast growth factor receptor 3 (Homo sapiens) (UniProt P22607); details: 10 uM
[45] = molecular target: Tyrosine-protein kinase Lck (Homo sapiens) (UniProt P06239); details: 10 uM
[46] = molecular target: 3-phosphoinositide-dependent protein kinase 1 (Homo sapiens) (UniProt O15530); experiment: Inhibition of PDK1 (unknown origin) at 3 uM after 10 mins by mobility shift assay relative to control
[47] = molecular target: 3-phosphoinositide-dependent protein kinase 1 (Homo sapiens) (UniProt O15530); experiment: Inhibition of PDK1 (unknown origin) at 10 uM after 10 mins by mobility shift assay relative to control

Sequence of Mitogen-activated protein kinase 9 (Homo sapiens) (P45984 whole entry, looked up): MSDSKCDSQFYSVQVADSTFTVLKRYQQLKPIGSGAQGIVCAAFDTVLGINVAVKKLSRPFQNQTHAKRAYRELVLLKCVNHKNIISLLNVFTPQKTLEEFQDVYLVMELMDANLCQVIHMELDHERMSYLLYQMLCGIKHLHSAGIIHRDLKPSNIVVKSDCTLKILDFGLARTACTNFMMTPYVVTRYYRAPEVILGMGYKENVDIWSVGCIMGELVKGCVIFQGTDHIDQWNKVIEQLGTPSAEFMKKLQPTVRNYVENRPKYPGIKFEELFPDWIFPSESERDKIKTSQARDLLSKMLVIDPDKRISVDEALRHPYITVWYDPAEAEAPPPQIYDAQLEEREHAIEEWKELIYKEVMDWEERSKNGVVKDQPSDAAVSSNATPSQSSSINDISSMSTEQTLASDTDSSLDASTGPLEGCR

O=C1Nc2ccccc2/C1=C/c1c[nH]nc1-c1ccccc1[N+](=O)[O-]
inhibition [1]: 36% | inhibition [2]: 7.8% | inhibition [3]: 12% | inhibition [4]: 43% | inhibition [5]: 25% | inhibition [6]: 30% | inhibition [7]: 39% | inhibition [8]: 20% | inhibition [9]: 4.2% | inhibition [10]: 25% | inhibition [11]: 4.4% | inhibition [12]: 57% | inhibition [13]: 71% | inhibition [14]: 8.3% | inhibition [15]: 33% | inhibition [16]: 34% | inhibition [17]: 16% | inhibition [18]: 67% | inhibition [19]: 38% | inhibition [20]: 4.7% | inhibition [21]: 64% | inhibition [22]: 49% | IC50 (MCF7): 14800 nM | IC50 (PC-3): 9320 nM | IC50 [23]: 500 nM | inhibition [24]: 93.4% | inhibition [25]: 13% | inhibition [26]: 71% | IC50 [27]: 11 nM | IC50 [28]: 11 nM | inhibition [29]: 19% | inhibition [30]: 31% | inhibition [31]: 37% | inhibition [32]: 31% | inhibition [33]: 44% | inhibition [34]: 44% | inhibition [35]: 55% | inhibition [36]: 31% | inhibition [37]: 44% | inhibition [38]: 61% | inhibition [39]: 27% | inhibition [40]: 40% | inhibition [41]: 55% | inhibition [42]: 65% | inhibition [43]: 65% | inhibition [44]: 65% | inhibition [45]: 55% | inhibition [46]: 6.7% | inhibition [47]: 6.2%
